Sampled rows, rich in hits. Any-hit rate of the full collection: about 1.5%.
SIRT5 inh = sirtuin-5 (human) deacylase inhibition; Q9NXA8; Purified SirT5, succinyl-peptide AMC, trypsin-coupled fluorescence; inhibition, % at 15 µM; 330,000 compounds, 1.1% hits; AID 652115; in the data active means inhibition above about 15%
Target sequence (Q9NXA8 whole entry, looked up): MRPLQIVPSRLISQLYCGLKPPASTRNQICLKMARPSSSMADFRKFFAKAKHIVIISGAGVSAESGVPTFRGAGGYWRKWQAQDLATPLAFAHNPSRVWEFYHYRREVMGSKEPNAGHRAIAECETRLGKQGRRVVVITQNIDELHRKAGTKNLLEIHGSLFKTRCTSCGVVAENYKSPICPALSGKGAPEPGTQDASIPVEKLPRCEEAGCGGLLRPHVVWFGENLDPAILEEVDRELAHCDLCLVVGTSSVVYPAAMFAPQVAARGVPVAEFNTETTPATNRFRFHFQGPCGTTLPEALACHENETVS
S100A4 inh HTS = blocks human S100A4 binding to myosin IIA peptide. S100A4/TAMRA-MyoIIA peptide fluorescence polarization. inhibition, % at 10.7 µM. 360,000 compounds, 0.14% hits. P26447;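 active means mean inhibition of at least 70% across replicates, with every replicate also reaching that level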
Target sequence (P26447 whole entry, looked up): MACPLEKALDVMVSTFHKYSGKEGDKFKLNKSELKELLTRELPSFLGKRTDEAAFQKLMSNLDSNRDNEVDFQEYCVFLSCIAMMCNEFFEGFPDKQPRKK
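assay system = human S100A4 monomer with TAMRA-labelled myosin IIA peptide | also added = labelled myosin peptide probe, 5 nM | incubation = 5 min between mix addition and reading | control set = DMSO and TFP controls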
PKA-R1A act = activators of PKA-R1A complex. P00514+P68181. PKA-R1A dissociation, Cy5-IP20 fluorescence polarization; scaled: DMSO 0%, 113 µM cGMP 100%. activation, % at 11.4 µM. 340,000 compounds, 0.083% hits. AID 504707;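 active means percent activation above the mean of all tested compounds plus 3 SD, cut at about 19% in these data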;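 further: higher means more PKAc released from R1A so a rise in polarization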
PKA-R2B act = PKA-R2B complex activation | PKA-R2B holoenzyme dissociation, Cy5-IP20 fluorescence polarization; R2B truncated from residue 108, S112A mutant; 0% DMSO only, 100% 113 µM cGMP | P22694+P31323 | activation, % at 11.4 µM | 340,000 compounds, 0.079% hits;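 active means activation above a cutoff set at the mean over all compounds plus 3 SD, cut at about 18% in these data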;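 further: higher means more holoenzyme dissociation and a rise in polarization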
CRFBP-R2 block = antagonists of CRF-binding protein/CRF-R2 receptor complex. inhibition, % at 11.8 µM. 350,000 compounds, 0.59% hits. AID 588475. HEK293 CRF-R2/CRF-BP, CRF-induced calcium fluorescence;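 active means inhibition of the ligand-induced calcium signal above about 50% at the single tested concentration, limit read from the data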
R2B FP artifact = fluorescence polarization artifact in PKA-R2B activator counter-screen; shares compounds with PKA-R2B act; FP artifact counterscreen; activation, % at 11.4 µM; 270 compounds, 6% hits; in the data active means activation above about 20%;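 further: Cy5 labelled IP20 peptide probe with compound but no PKA protein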
PKA-R2B confirm = PKA-R2B complex activation, confirmation; shares compounds with PKA-R2B act; fluorescence polarization; activation, % at 11.4 µM; 270 compounds, 9% hits; AID 504797; in the data active means activation above about 19%
R1A FP artifact = fluorescence polarization artifact in PKA-R1A activator counter-screen. shares compounds with PKA-R1A act. Cy5-IP20 peptide alone, fluorescence polarization artifact counterscreen. activation, % at 11.4 µM. 280 compounds, 7% hits. AID 504799;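 active means mean activation over triplicate runs exceeds the adjusted cutoff derived for the parent primary screen, cut at about 19% in these data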;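 further: no PKA protein present so any polarization rise reflects compound interference; 0% = tracer peptide mix alone and 100% = mix with added PKA catalytic subunit; higher means stronger polarization artifact and likely false positive in parent screen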
PKA-R1A act conf = PKA-R1A complex activation, confirmation; AID 504800; Cy5-IP20 fluorescence polarization, PKA-R1A holoenzyme dissociation; activation, % at 11.4 µM; 280 compounds, 9% hits; shares compounds with PKA-R1A act;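 active means mean activation over replicate wells exceeds the adjusted hit threshold taken from the earlier primary screen, cut at about 20% in these data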;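 further: 0% = holoenzyme mix with DMSO only and 100% = cGMP-activated control wells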
Starred values were filed as active, the others as inactive; . = no result given.

SMILES	SIRT5 inh	S100A4 inh HTS	PKA-R1A act	PKA-R2B act	CRFBP-R2 block	R1A FP artifact	PKA-R1A act conf	others
O=C(NCc1ccco1)C1CC2CCC1C2 (stereo not drawn)	-1	-2	20*	2	-12	0	-1
CCOc1ccc(NC(=O)CN(C)C(=O)CCNC(=O)c2ccco2)cc1OCC	-2	3	19*	12	0	0	1
N#C[C@H]1[C@H](c2ccccc2-c2ccccc2F)[C@@H](CO)N1C(=O)c1cccc(F)c1	6	-24	.	.	.	.	.
CN(C)c1ccc(C(=O)NCCCSc2ccccc2)cc1	-4	-3	20*	7	21	-4	1
O=C(c1ccc(F)cc1)N1CCCCN2[C@H](C1)[C@H](c1ccc(C#CC3(O)CCCC3)cc1)[C@@H]2CO	-5	-5	.	.	.	.	.
CCc1ccc(NC(=O)CSc2nnc(-c3ccccn3)n2C)cc1	-2	-3	19*	2	4	6	4
C[C@@H]1CCCCO[C@@H](CN(C)C(=O)Nc2ccc3c(c2)OCO3)[C@H](C)CN([C@H](C)CO)C(=O)c2cc(NC(=O)C3CCCCC3)ccc2O1	6	5	.	.	.	.	.
CCCS(=O)(=O)c1ccc(COC(=O)c2ccc(NC(C)=O)cc2)cc1	3	4	22*	3	-26	0	7
NC(=O)c1cn(-c2ccccc2)nc1-c1cc2ccccc2oc1=O	.	.	4	8	-4	.	.
CCCC1Nc2ccc(C(=O)O)cc2C2C=CCC12 (stereo not drawn)	.	.	23*	19*	-12	21*	24*	R2B FP artifact=21*;PKA-R2B confirm=20*
Cc1nc(S/C(=C\c2ccc(OCc3ccccc3Cl)cc2)C(=O)O)n[nH]1	.	.	6	-7	-18	.	.
C[C@H](CO)N1C[C@H](C)[C@@H](CN(C)C)Oc2cc(C#Cc3ccncc3)ccc2S1(=O)=O	-2	-4	.	.	.	.	.
O=C(COC(=O)C1CC(=O)N(Cc2ccco2)C1)Nc1ccc(F)cc1F (stereo not drawn)	-1	-2	20*	-8	2	-4	-1
O=C(CSc1ccc(-c2ccncc2)nn1)N1CCCCC1	-3	3	19*	-6	3	0	8
COCc1cn(CC[C@@H]2CC[C@H](NC(=O)Nc3ccc(Cl)cc3)[C@@H](CO)O2)nn1	-3	24	.	.	.	.	.
Cc1ccc(C(C(=O)NC2CCCC2)N(C(=O)c2csnn2)c2ccccc2)o1 (stereo not drawn)	1	-3	20*	-7	2	5	5
CCCNC(=O)N1[C@H](C#N)[C@@H](c2ccc(/C=C/c3ccccc3)cc2)[C@H]1CO	1	-11	.	.	.	.	.
COc1cccc(-c2ccc([C@H]3[C@@H](CO)N4C(=O)CN(C(=O)c5ccncc5)C[C@@H]34)cc2)c1	-1	3	.	.	.	.	.
CC(=O)Nc1cccc(-c2ccnc3c2CC(C)(C(=O)Nc2cccc(C(F)(F)F)c2)O3)c1 (stereo not drawn)	3	8	.	.	.	.	.
CCCNC(=O)C[C@@H]1C[C@H]2c3cc(N(C)C)ccc3O[C@H]2[C@@H](CO)O1	2	7	.	.	.	.	.
C[C@H](NC(=O)c1nc[nH]c1C(=O)N1CCN(C(=O)OC(C)(C)C)CC1)C(=O)OC(C)(C)C	.	-6	2	1	-3	.	.
CC(C)Oc1cccc(C(=O)NC(=S)Nc2ccccc2N2CCOCC2)c1	-6	3	19*	-3	-27	-4	-3
C[C@@H](NC(=O)C[C@@H]1C=C[C@H](NC(=O)C2CCC2)[C@H](CO)O1)c1ccccc1	3	-7	.	.	.	.	.
COC(=O)C1=C(C)N(CC(C)C)C(=S)NC1c1cccc(Br)c1 (stereo not drawn)	.	-31	.	.	.	.	.
Cc1ccccc1COc1ccc2oc(C)c(C(=O)O)c2c1	6	-9	43*	42*	10	60*	67*	R2B FP artifact=60*;PKA-R2B confirm=70*
SMILES	SIRT5 inh	S100A4 inh HTS	PKA-R1A act	PKA-R2B act	CRFBP-R2 block	R1A FP artifact	PKA-R1A act conf	others
CCc1cc(Cn2nc(-c3ccccc3C)cc2C(=O)O)on1	.	-2	19*	-3	-3	0	-2
CCC1=NN2C(=N)/C(=C/c3ccc(OS(=O)(=O)c4ccccc4)cc3)C(=O)N=C2S1	.	.	22*	29*	3	23*	28*	R2B FP artifact=23*;PKA-R2B confirm=23*
COc1ccc(NC(=O)Nc2ccc3c(c2)C(=O)N([C@H](C)CO)C[C@@H](C)[C@@H](CN(C)S(=O)(=O)c2ccc(F)cc2)OCCCC[C@@H](C)O3)cc1	11	-2	.	.	.	.	.
COc1ccc(NC(=O)Nc2ccc3c(c2)CC(=O)N([C@@H](C)CO)C[C@@H](C)[C@H](CN(C)Cc2ccncc2)O3)cc1	-4	7	.	.	.	.	.
C[C@@H]1CN([C@H](C)CO)S(=O)(=O)c2ccc(C#CC3CCCC3)cc2O[C@@H]1CN(C)C	3	-2	.	.	.	.	.
C/C(=N\NC(=O)c1ccoc1C)c1ccc(Cl)s1	0	4	20*	-4	-3	2	5
CCN1C(=O)/C(=C/N(C)C)c2ccccc21	.	.	19*	6	0	1	5
CN(C)CC(=O)N[C@H]1CC[C@@H](CC(=O)O)O[C@H]1CO	-1	49	.	.	.	.	.
CCOC(=O)c1nnn(-c2ccccc2C#N)c1C	.	.	20*	1	5	-1	-1
O=C(NCc1ccc2c(c1)OCO2)c1ccc2c(c1)S(=O)(=O)c1ccccc1C2=O	-4	0	22*	-7	9	-2	-2
Cc1cccc(NC(=O)c2sc(C)nc2C)c1	.	.	19*	3	-27	0	1
COc1ccc(NC(=O)N(C)C[C@@H]2Oc3c(NC(=O)Nc4c(C)noc4C)cccc3C(=O)N([C@H](C)CO)C[C@@H]2C)cc1	1	10	.	.	.	.	.
Cc1ccc(S(=O)(=O)NCCn2cnc([N+](=O)[O-])n2)cc1	7	-3	21*	-2	20	5	1
COc1ccc2oc(C(=O)OCC(=O)Nc3ccc(NC(C)=O)cc3)c(C)c2c1	-3	-4	20*	25*	-12	8	13	R2B FP artifact=8;PKA-R2B confirm=13
CNC(=O)C[C@H]1CC[C@@H]2[C@H](COc3ccc(NS(=O)(=O)c4cccc(F)c4)cc3C(=O)N2C)O1	1	9	.	.	.	.	.
COc1cc(NC(=O)c2ccco2)c(C(=O)O)cc1OC	.	.	-5	1	20	.	.
